Rows were chosen to be rich in hits. Some 3.4% of all compounds tested hit in one or more screens of this group.
p97 ATPase inh – blocks human p97 ATPase activity; P55072; recombinant p97 ATPase, Kinase-Glo ATP luminescence, 3 h; inhibition, % at 8 µM; 0.42% of 220,000 active; AID 1481; in the data active = inhibition above about 15%;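 also: 0% = DMSO vehicle and 100% = wells lacking enzyme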
KCC2 mod – KCC2 (human) Cl- transport modulation | KCC2 cells, thallium flux FluoZin-2 fluorescence | B-score of Tl+ flux slope (higher = more flux/activation; lower = inhibition) at 10 µM | 2.2% of 190,000 active | AID 1456;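 active = thallium flux slope and its plate-corrected score both differing from the plate sample mean at a set confidence after two filtering rounds, in either direction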;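 also: slope of fluorescence scaled to starting intensity during 10 to 20 s after thallium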
PKD1 inh – blocks activity of human protein kinase D1 | inhibition, % (no concentration beside the values) | PKD1 kinase fluorescence polarization assay | 0.056% of 200,000 active | Q15139; in the data active = inhibition above about 50%
Mdm2 ligase inh – inhibitors of human Mdm2 E3 ubiquitin ligase; cell-based MDM2 ubiquitination luciferase reporter, 2 h; 0 = plate control, 100 = twice control, blank-subtracted; 0.11% of 210,000 active; AID 1230; signal enhancement, % at 5 µM;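 active = signal enhancement of 30% or more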;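 also: luminescence tracks abundance of the self-degrading MDM2-luciferase fusion protein; higher signal means inhibition of MDM2 E3 ligase activity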
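test system = mammalian cells stably expressing self-ubiquitinating, self-degrading MDM2 E3–luciferase fusion | quantity = 2000 cells/well | incubation = cell settling 4 h, compound treatment 2 h, both 37 °C | signal = luminescence with SteadyLite reagent, 15 min at room temperature | evaluation = % enhancement relative to plate controls after blank subtraction | benchmarks = plate controls and plate blanks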
ROMK primary – modulates human ROMK potassium channel activity; Tet-inducible ROMK, thallium flux fluorescence; actives lie on both sides; 2% of 130,000 active; P48048; B-score at 10 µM; AID 1918;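 active = signal ratio slope over the read window, or its plate-corrected B-score, at least 3 SD from the plate mean, either direction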;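 also: B-score of the F/F0 ratio slope over 7 to 12 s after thallium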
Redox H2O2 prof – compounds producing H2O2 with reducing agent – biochemical, NIH compound library profiling, artefact control for MLSCN library redox annotation, primary screen | DTT-dependent redox cycling H2O2, phenol red/HRP absorbance; 100% = 100 µM peroxide control, 0% = buffer | activation, % at 10 µM | 0.03% of 200,000 active | AID 878;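 active = activation of at least 50% relative to the plate's high and low controls in the primary single-dose screen; inactive = activation below 50%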;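 also: compound incubated with DTT at 0.8 mM final as the reducing agent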
KCC2 secondary – confirmation of human KCC2 transport modulators; shares compounds with KCC2 mod; HEK293-KCC2, thallium flux, FluoZin2 fluorescence; hits give high values; normalised thallium flux (F/F0 slope) at 10 µM; 15% of 3,700 active; AID 1713;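 active = thallium flux slope above the same plate's solvent-only control mean plus 3 SD; inconclusive = the two replicate wells disagree; inactive = no significant difference from solvent-only control wells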
KCC2 bumet counter – thallium flux despite bumetanide block in KCC2 cells, secondary assay 3. shares compounds with KCC2 mod. HEK293-KCC2 + bumetanide/ouabain, thallium flux FluoZin2; hits give high values. normalized thallium flux at 10 µM. 49% of 3,700 active;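 active = thallium entry rate above the same plate's blocked-transporter control wells by more than 3 SD; inconclusive = the two repeat wells disagree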;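 also: raw slope of fluorescence over initial fluorescence between 10 and 20 s after thallium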
KCC2 secondary2 – KCC2 (human) modulation, second secondary assay; HEK293-KCC2, thallium flux FluoZin2 fluorescence; actives lie on both sides; F/F0 rise rate, 10–20 s post-thallium; shares compounds with KCC2 mod; 23% of 3,700 active; normalized thallium flux at 10 µM;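 active = thallium flux slope more than 3 SD above or below the plate's solvent-only control mean, mostly below; inconclusive = the two repeat wells disagreed; inactive = no significant shift from solvent-only controls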;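 also: raw slope with 0.1% DMSO as baseline and bumetanide as block control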
HEK293 Tl flux – parental HEK flux effect, counter-screen | shares compounds with KCC2 mod | HEK293 parental cells, thallium flux FluoZin2, ouabain; baseline-ratio fluorescence slope, 10–20 s after thallium | thallium flux rate (normalised fluorescence) at 10 µM | 46% of 3,700 active | AID 1716;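 active = thallium flux rate significantly above the same plate's solvent-only control wells, beyond their mean plus 3 SD; inconclusive = the two replicate wells gave conflicting results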
KCC2 retest ouab – modulates human KCC2 on retest with ouabain. AID 1717. raw Tl+ flux slope (below DMSO = inhibition, above = activation) at 10 µM. shares compounds with KCC2 mod. HEK293-KCC2, thallium flux FluoZin2 fluorescence; bidirectional: low = inhibitor, high = activator. 48% of 3,700 active;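 active = thallium flux slope beyond 3 SD from same-plate DMSO control mean in most replicates, usually higher, sometimes lower; inconclusive = repeat tests gave conflicting results; inactive = no significant difference from controls in most replicates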;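 also: slope of initial-normalized fluorescence between seconds 10 and 20 after thallium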
HEK counter2 – acts in parental HEK cells, second KCC2 counter-screen; shares compounds with KCC2 mod; HEK293 parental, thallium flux FluoZin-2 fluorescence slope; thallium flux slope at 10 µM; 33% of 3,700 active; AID 1718;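 active = thallium flux slope above the same plate's solvent-control mean plus 3 SD in both duplicate wells; inconclusive = duplicate wells that disagreed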;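 also: run without ouabain in cells lacking the KCC2 cotransporter; slope of fluorescence scaled to its starting value between 10 and 20 s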
* marks the source's active call; other numbers are inactive results.

Results for O=C(CCNS(=O)(=O)c1c(Cl)cccc1Cl)OCC(=O)c1ccccc1F ?
p97 ATPase inh: -0.4; KCC2 mod: -1.51; PKD1 inh: -2.4; Mdm2 ligase inh: 1.6; ROMK primary: 0.247; Redox H2O2 prof: -0.1

What do the screens show for `CC(C)(C)N(Cc1ccccc1)C(=O)CSc1nnc(CNc2ccc(F)cc2)o1`?
p97 ATPase inh: 0.8; KCC2 mod: -5.32*; PKD1 inh: -4.7; Mdm2 ligase inh: 5.7; ROMK primary: 0.0698; Redox H2O2 prof: 0.0; KCC2 secondary: 0.00616; KCC2 bumet counter: 0.00603; KCC2 secondary2: 0.0295; HEK293 Tl flux: 0.00716; KCC2 retest ouab: 0.0129*; HEK counter2: 0.0118

What do the screens show for `CCc1ccccc1NC(=S)NNC(=O)c1ccccc1Cl`?
p97 ATPase inh: 3.8; KCC2 mod: 3.21*; PKD1 inh: 7.2; Mdm2 ligase inh: -22.6; ROMK primary: 0.01; Redox H2O2 prof: -0.4; KCC2 secondary: 0.017; KCC2 bumet counter: 0.0117*; KCC2 secondary2: 0.0305; HEK293 Tl flux: 0.0115*; KCC2 retest ouab: 0.0191; HEK counter2: 0.0135*

What do the screens show for `CCC(C)n1c(-c2cccc(S(=O)(=O)N(CC)CC)c2)n[nH]c1=S` (centres undefined)?
p97 ATPase inh: 5.2; KCC2 mod: -1.17; PKD1 inh: 7.2; ROMK primary: -0.506; Redox H2O2 prof: 0.6

What do the screens show for `COc1cccc(N2C(=O)/C(=C\c3cccs3)NC2=S)c1`?
p97 ATPase inh: 5.3; KCC2 mod: 4.82; PKD1 inh: 10.7; Mdm2 ligase inh: 5.9; ROMK primary: 0.0166; Redox H2O2 prof: 0.2

What do the screens show for `COc1ccc(Br)cc1CNC(=O)CCCc1cn(C)c2ccccc12`?
p97 ATPase inh: -5.8; KCC2 mod: 0.0802; PKD1 inh: -8.1; ROMK primary: -0.0405; Redox H2O2 prof: 0.7

Results for CCOC(=O)CCc1nc2ccccc2[nH]1 ?
p97 ATPase inh: -2.4; KCC2 mod: 0.0112; PKD1 inh: -5.3; Mdm2 ligase inh: -3.7; ROMK primary: 0.635; Redox H2O2 prof: 0.6

Results for O=C(Nc1ccc(-c2cn3ccsc3n2)cc1)C1COc2ccccc2O1 (centres undefined) ?
p97 ATPase inh: 4.3; KCC2 mod: 0.209; PKD1 inh: 0.7; Mdm2 ligase inh: -16.0; Redox H2O2 prof: 2.5

Results for Cc1ccc(OC/C(O)=C(\C#N)c2nc3ccccc3s2)cc1 ?
p97 ATPase inh: 1.8; KCC2 mod: -4.32*; PKD1 inh: -7.7; Mdm2 ligase inh: 7.8; ROMK primary: 0.792; Redox H2O2 prof: 0.0; KCC2 secondary: 0.0146; KCC2 bumet counter: 0.00675*; KCC2 secondary2: 0.0222*; HEK293 Tl flux: inconclusive; KCC2 retest ouab: 0.0119*; HEK counter2: 0.0106

From PubChem BioAssay
